Measured values from ChEMBL document CHEMBL4376840, “Application of Fluorine- and Nitrogen-Walk Approaches: Defining the Structural and Functional Diversity of 2-Phenylindole Class of Cannabinoid 1 Receptor Positive Allosteric Modulators” (J Med Chem, 2020).
Active and inactive are the calls of the source.

Tests used:
Cannabinoid receptor 1 [1] = target: T1, Cannabinoid receptor 1 (Homo sapiens, UniProt P21554); assay: Positive allosteric modulatory activity at human CB1R expressed in CHO-K1 cells assessed as increase in CP55940-induced beta-arrestin2 recruitment after 90 mins in presence of CP55940 at EC20 concentration by pathhunter beta-arrestin assay; assay type: cell-based
Summary of the method: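 Read-out was chemiluminescent β-arrestin2 recruitment, fit with a 4-parameter regression. n = 1–3 independent experiments in duplicate.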

Cannabinoid receptor 1 [2] = target: Cannabinoid receptor 1 (Rattus norvegicus, UniProt P20272); assay: Allosteric agonist activity at N-terminal GFP-tagged rat CB1R expressed in HEK293 cells assessed as inhibition of forskolin-induced cAMP production after 30 min by TR-FRET assay; assay type: functional, cell-based
Summary of the method: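 HEK293 cells stably expressing N-terminal GFP-tagged rat CB1R were trypsin-EDTA dissociated and resuspended in HBSS with 0.1% BSA and 0.5mM IBMX at 500 cells/well. Cells got 5μM forskolin plus compound (1 pM – 10 μM) alone for 30 min. 4-parameter fit; Emin is the lower plateau. n ≥ 3, triplicate.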

[3] = target: Cannabinoid receptor 1 (Rattus norvegicus) (UniProt P20272); assay: (§1) Positive allosteric modulatory activity at N-terminal GFP-tagged rat CB1R receptor expressed in HEK293 cells assessed as increase in CP55940-induced inhibition of forskolin-induced cAMP accumulation by measuring Emax for cAMP accumulation at low concentration of CP55940 at 0.001 microM after 30 mins by TR-FRET assay relative to forskolin; assay type: functional, cell-based
[4] = target: Cannabinoid receptor 1 (Rattus norvegicus) (UniProt P20272); assay: as §1, with “concentrations” for “concentration”, “0.03” for “0.001”; assay type: functional, cell-based
[5] = target: Cannabinoid receptor 1 (Rattus norvegicus) (UniProt P20272); assay: as §1, with “0.1” for “0.001”; assay type: functional, cell-based
Cannabinoid receptor 1 [6] = target: T1, Cannabinoid receptor 1; assay: Displacement of [3H]CP55940 from human CB1R receptor expressed in CHO cell membranes after 60 mins by liquid scintillation spectrometry analysis
Cannabinoid receptor 1 [7] = target: T1, Cannabinoid receptor 1; assay: Positive allosteric modulation activity at human CB1 receptor expressed in CHO cell membranes assessed as increase in [3H]CP55940 binding at 1 uM measured after 90 mins in presence of [35S]GTPgammaS by liquid scintillation analysis; assay type: functional
Cannabinoid receptor 1 [8] = target: T1, Cannabinoid receptor 1; assay: Agonist activity at human CB1 receptor expressed in CHO cell membranes assessed as increase in G-protein coupling by measuring [35S]GTPgammaS binding after 90 mins in presence of [35S]GTPgammaS by liquid scintillation analysis; assay type: functional
Summary of the method: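 [35S]GTPγS binding to G protein in membranes from CHO cells stably expressing human CB1R, with test compound given alone. Data fit to a variable-slope 4-parameter nonlinear regression. n = 4–6 independent experiments in duplicate.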

Cannabinoid receptor 1 [9] = target: T1, Cannabinoid receptor 1; assay: (§2) Positive allosteric modulatory activity at human CB1R expressed in CHO-K1 cells assessed as increase in CP55940-induced inhibition of forskolin-induced cAMP accumulation after 90 mins in presence of 100 nM CP55940 by hit-hunter cAMP assay; assay type: functional, cell-based
Summary of the method: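 Uses the HitHunter CHO-K1 hCB1R cAMP set-up above. Data normalized to % forskolin, 4-parameter fit. n ≥ 6, triplicate.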

Cannabinoid receptor 1 [10] = target: T1, Cannabinoid receptor 1; assay: as §2, with “accumulation by measuring cAMP accumulation at minimal level at higher concentration” for “accumulation”, “assay relative to forskolin” for “assay”; assay type: functional, cell-based
Summary of the method: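 Uses the HitHunter CHO-K1 hCB1R cAMP set-up above. […] Data normalized to % forskolin, 4-parameter fit. n ≥ 6, triplicate.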

Cannabinoid receptor 1 [11] = target: T1, Cannabinoid receptor 1; assay: Allosteric agonist activity at human CB1R expressed in CHO-K1 cells assessed as increase in beta arrestin2 recruitment after 90 mins by pathhunter beta-arrestin assay relative to CP55940; assay type: cell-based
Summary of the method: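 PathHunter CHO-K1 hCB1R cells (20,000/well) were held overnight in Opti-MEM with 1% FBS. Compound alone (0.10 nM – 10 μM) was given at 37°C for 90 min, then detection solution for 60 min at room temperature and chemiluminescence was read.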

Mus musculus [12] = assay: Antiallodynic activity in ip dosed CFA-induced mechanical allodynia CD1 mouse model assessed as increase in ipsilateral paw withdrawal threshold measured every 3 hrs for 2 days post treatment by Von Frey test; assay type: functional, organism-based
Summary of the method: (§3)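 Mice received CFA injection into one paw. Mechanical paw withdrawal thresholds were measured in the injected (ipsilateral) and contralateral paws after i.p. compound at 0.1, 0.3, 1, 3, 10 or 30 mg/kg, compared with vehicle-treated groups at the same times.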

Mus musculus [13] = assay: Effect on contralateral paw withdrawl threshold in CFA-induced mechanical allodynia CD1 mouse model at 0.1 to 30 mg/kg, ip measured every 3 hrs for 2 days post treatment by Von Frey test; assay type: ADME, organism-based; settings: in vivo, 48 h; summary of the method: as §3
Mus musculus [14] = assay: Antiallodynic activity against CFA-induced mechanical allodynia CD1 mouse model assessed as effect on ipsilateral paw withdrawal threshold at 0.3 mg/kg, ip measured every 3 hrs for 2 days post treatment by Von Frey test; assay type: functional, organism-based; summary of the method: as §3
Mus musculus [15] = assay: Antiallodynic activity against CFA-induced mechanical allodynia CD1 mouse model assessed as increase in ipsilateral paw withdrawal threshold at 30 mg/kg, ip by Von Frey test; assay type: functional, organism-based; settings: TDE = time-dependent effect
Summary of the method: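 Time course in the CFA model at 30 mg/kg i.p. Ipsilateral and contralateral mechanical paw withdrawal thresholds were followed from 30 min to 4 h post-injection in wild-type and CB1 knockout mice. Compared with vehicle by ANOVA and Bonferroni post hoc tests.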

Mus musculus [16] = assay: Effect on contralateral paw withdrawl threshold in CFA-induced mechanical allodynia CB1 receptor knockout CD1 mouse model at 0.1 to 30 mg/kg, ip measured for 0.5 to 4 hrs by Von Frey test; assay type: ADME, organism-based; settings: in vivo
Mus musculus [17] = assay: Antinociceptive activity in C57BL/6 mouse at 3 to 10 mg/kg, ip after 20 mins post treatment by warm water tail-flick assay; assay type: functional, organism-based
[18] = target: Cannabinoid receptor 1 (Rattus norvegicus) (UniProt P20272); assay: Positive allosteric modulatory activity at N-terminal GFP-tagged rat CB1R receptor expressed in HEK293 cells assessed as leftward shift in CP55940 dependent concentration response curve for inhibition of forskolin-induced cAMP accumulation after 30 mins by TR-FRET assay; assay type: functional, cell-based
Mus musculus [19] = assay: Antiallodynic activity against CFA-induced mechanical allodynia CD1 mouse model assessed as increase in ipsilateral paw withdrawal threshold at 30 mg/kg, ip after […] post treatment by Von Frey test; assay type: functional, organism-based
[20] = human, microsomes, 1 µM
[21] = rat, microsomes, 1 µM

T1 sequence (P21554 whole entry): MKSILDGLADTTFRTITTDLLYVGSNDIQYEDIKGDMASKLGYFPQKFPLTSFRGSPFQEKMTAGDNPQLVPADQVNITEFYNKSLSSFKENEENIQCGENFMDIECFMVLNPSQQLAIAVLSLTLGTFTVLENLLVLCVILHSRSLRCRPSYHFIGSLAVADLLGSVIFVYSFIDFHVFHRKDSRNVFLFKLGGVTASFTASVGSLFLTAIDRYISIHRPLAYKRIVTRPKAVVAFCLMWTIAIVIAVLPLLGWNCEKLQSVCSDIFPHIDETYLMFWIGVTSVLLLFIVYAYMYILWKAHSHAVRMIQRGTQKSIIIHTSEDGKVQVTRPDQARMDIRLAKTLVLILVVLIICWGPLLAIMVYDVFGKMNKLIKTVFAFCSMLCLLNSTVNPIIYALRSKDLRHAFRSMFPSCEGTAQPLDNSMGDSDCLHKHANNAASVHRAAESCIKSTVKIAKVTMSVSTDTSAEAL
Chain of Cannabinoid receptor 1 (Rattus norvegicus) (P20272 whole entry): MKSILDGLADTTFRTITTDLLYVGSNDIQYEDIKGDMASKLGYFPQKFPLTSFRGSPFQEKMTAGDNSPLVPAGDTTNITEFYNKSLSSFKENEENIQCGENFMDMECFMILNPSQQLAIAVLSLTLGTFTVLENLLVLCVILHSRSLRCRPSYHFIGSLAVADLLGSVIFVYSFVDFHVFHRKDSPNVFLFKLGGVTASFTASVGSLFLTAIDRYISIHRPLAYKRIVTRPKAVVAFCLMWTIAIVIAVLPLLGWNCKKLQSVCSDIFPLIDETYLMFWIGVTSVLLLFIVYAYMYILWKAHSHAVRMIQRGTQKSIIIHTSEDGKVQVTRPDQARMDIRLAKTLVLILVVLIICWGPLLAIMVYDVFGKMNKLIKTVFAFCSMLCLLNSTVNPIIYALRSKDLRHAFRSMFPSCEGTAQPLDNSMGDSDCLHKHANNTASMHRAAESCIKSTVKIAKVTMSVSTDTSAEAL
Chain of Cannabinoid receptor 1 (Rattus norvegicus, UniProt P20272) (P20272 whole entry): as above

| Compound | EC50 (Cannabinoid receptor 1 [1]) [µM] | EC50 (Cannabinoid receptor 1 [2]) [µM] | Emax [3] [%] | Emax [4] [%] | Emax [5] [%] | Ki (Cannabinoid receptor 1 [6]) [µM] | Activity (Cannabinoid receptor 1 [7]) | EC50 (Cannabinoid receptor 1 [8]) [µM] | EC50 (Cannabinoid receptor 1 [9]) [µM] | Emin (Cannabinoid receptor 1 [10]) [%] | Emax (Cannabinoid receptor 1 [11]) [%] | Activity (Mus musculus [12]) | Activity (Mus musculus [13]) | Activity (Mus musculus [14]) | Activity (Mus musculus [15]) | Activity (Mus musculus [16]) | Activity (Mus musculus [17]) | Activity [18] | Activity (Mus musculus [19]) | CLH [20] [µL/min] | also measured |
| --- | --- | --- | --- | --- | --- | --- | --- | --- | --- | --- | --- | --- | --- | --- | --- | --- | --- | --- | --- | --- | --- |
| O=[N+]([O-])CC(c1ccccc1F)c1c(-c2cccc(F)c2)[nH]c2cc(F)ccc12 (stereo unspecified) | 0.75 | 0.027 | 76 | 58 | 46 | 0.088 | Active | 0.047 | 0.0022 | 9 | 34 | Dose-dependent effect | Non-Toxic | inactive | Tde | Non-Toxic | Active | Dose-dependent effect | Active | 44.9 | CLH [21]: 248 µL/min |
| O=[N+]([O-])CC(c1ccccc1F)c1c(-c2cccc(F)c2)[nH]c2c(F)cccc12 (stereo unspecified) | 0.51 | 0.026 | 74 | 63 | 52 | 0.094 | Active | 0.033 | 0.0017 | 10 | 25 | Dose-dependent effect | Non-Toxic | inactive | Tde | Non-Toxic | Active | Dose-dependent effect | Active | 44.4 | – |
